Values after ≈ are worked out from the molar mass of the structure shown.
test system: Micrococcus flavus; assay: Antibacterial activity against Micrococcus flavus ATCC 10240 treated for 24 hrs followed by sub-cultivated for 72 hrs by micro dilution method; assay type: functional; details: not given
Method in brief: (§1)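 2 µl from each well was serially subcultured into 100 µl fresh broth per well and incubated a further 72 h. MBC is the lowest concentration with no visible growth, taken as 99.5% killing of the original inoculum. Streptomycin and ampicillin were the positive controls.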

SMILES | MBC
CCNc1nnc(Cc2cc(OC)c(OC)cc2S(=O)(=O)N(C)C)s1 | 520 µM (≈ 201 µg/mL)

test system: Salmonella typhimurium; assay: Antibacterial activity against Salmonella Typhimurium ATCC 13311 treated for 24 hrs followed by sub-cultivated for 72 hrs by micro dilution method; assay type: functional, Salmonella enterica subsp. enterica serovar Typhimurium; details: Salmonella enterica; method in brief: as §1

SMILES | MBC
CCNc1nnc(Cc2cc(OC)c(OC)cc2S(=O)(=O)N(C)C)s1 | 260 µM (≈ 100 µg/mL)

test system: Fulvia fulva; assay: Antifungal activity against Fulvia fulva treated for 72 hrs followed by sub-cultivated for 5 days by serial dilution method; assay type: functional; details: not given
Method in brief: (§2)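 MFC obtained after the 72 h, 28 °C malt-broth microdilution (spore inoculum about 1.0 × 10^5 per well, compounds from 1 mg/ml DMSO). 2 µl was serially subcultured into 100 µl broth per well and incubated a further 5 days at 28 °C. MFC is the lowest concentration with no visible growth, taken as 99.5% killing of the original inoculum.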

SMILES | MFC
CCNc1nnc(Cc2cc(OC)c(OC)cc2S(=O)(=O)N(C)C)s1 | 70 µM (≈ 27.1 µg/mL)

test system: Listeria monocytogenes; assay: Antibacterial activity against Listeria monocytogenes NCTC 7973 treated for 24 hrs followed by sub-cultivated for 72 hrs by micro dilution method; assay type: functional; details: not given; method in brief: as §1

SMILES | MBC
CCNc1nnc(Cc2cc(OC)c(OC)cc2S(=O)(=O)N(C)C)s1 | 520 µM (≈ 201 µg/mL)

test system: Salmonella typhimurium; assay: Antibacterial activity against Salmonella Typhimurium ATCC 13311 after 24 hrs by micro dilution method; assay type: functional, Salmonella enterica subsp. enterica serovar Typhimurium; details: Salmonella enterica, ATCC 13311, 24 h
Method in brief: (§3)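 Microdilution MIC in 96-well plates. Bacterial suspensions adjusted in sterile saline to 1.0 × 10^5 CFU/ml, giving 1.0 × 10^4 cfu per well in LB broth. Compounds tested at up to 1 mg/ml. Plates incubated 24 h. MIC taken as the lowest concentration with no visible growth under a binocular microscope. OD at 655 nm was also read against a blank and the positive control. Streptomycin and ampicillin were the positive controls.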

SMILES | MIC
CCNc1nnc(Cc2cc(OC)c(OC)cc2S(=O)(=O)N(C)C)s1 | 260 µM (≈ 100 µg/mL)

test system: Bacillus cereus; assay: Antibacterial activity against Bacillus cereus clinical isolate treated for 24 hrs followed by sub-cultivated for 72 hrs by micro dilution method; assay type: functional; details: not given; method in brief: as §1

SMILES | MBC
CCNc1nnc(Cc2cc(OC)c(OC)cc2S(=O)(=O)N(C)C)s1 | 260 µM (≈ 100 µg/mL)

test system: Fulvia fulva; assay: Antifungal activity against Fulvia fulva after 72 hrs by serial dilution method; assay type: functional; details: not given
Method in brief: (§4)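 Modified microdilution MIC. Spores were washed from malt agar cultures with sterile 0.85% saline containing 0.1% Tween 80 and adjusted to about 1.0 × 10^5 per 100 µl well in malt broth. Compounds were dissolved in DMSO (1 mg/ml). Plates incubated 72 h at 28 °C. MIC is the lowest concentration with no visible growth under a binocular microscope. Bifonazole and ketoconazole were the references.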

SMILES | MIC
CCNc1nnc(Cc2cc(OC)c(OC)cc2S(=O)(=O)N(C)C)s1 | 70 µM (≈ 27.1 µg/mL)

test system: Pseudomonas aeruginosa; assay: Antibacterial activity against Pseudomonas aeruginosa ATCC 27853 treated for 24 hrs followed by sub-cultivated for 72 hrs by micro dilution method; assay type: functional; details: not given; method in brief: as §1

SMILES | MBC
CCNc1nnc(Cc2cc(OC)c(OC)cc2S(=O)(=O)N(C)C)s1 | 260 µM (≈ 100 µg/mL)

test system: Pseudomonas aeruginosa; assay: Antibacterial activity against Pseudomonas aeruginosa ATCC 27853 after 24 hrs by micro dilution method; assay type: functional; details: ATCC 27853, 24 h; method in brief: as §3

SMILES | MIC
CCNc1nnc(Cc2cc(OC)c(OC)cc2S(=O)(=O)N(C)C)s1 | 260 µM (≈ 100 µg/mL)

test system: Escherichia coli; assay: Antibacterial activity against Escherichia coli ATCC 35210 after 24 hrs by micro dilution method; assay type: functional; details: ATCC 35210, 24 h; method in brief: as §3

SMILES | MIC
CCNc1nnc(Cc2cc(OC)c(OC)cc2S(=O)(=O)N(C)C)s1 | 260 µM (≈ 100 µg/mL)

test system: Aspergillus versicolor; assay: Antifungal activity against Aspergillus versicolor ATCC 11730 treated for 72 hrs followed by sub-cultivated for 5 days by serial dilution method; assay type: functional; details: not given; method in brief: as §2

SMILES | MFC
CCNc1nnc(Cc2cc(OC)c(OC)cc2S(=O)(=O)N(C)C)s1 | 520 µM (≈ 201 µg/mL)

test system: Trichoderma viride; assay: Antifungal activity against Trichoderma viride IAM 5061 treated for 72 hrs followed by sub-cultivated for 5 days by serial dilution method; assay type: functional; details: not given; method in brief: as §2

SMILES | MFC
CCNc1nnc(Cc2cc(OC)c(OC)cc2S(=O)(=O)N(C)C)s1 | 130 µM (≈ 50.2 µg/mL)

test system: Aspergillus niger; assay: Antifungal activity against Aspergillus niger ATCC 6275 treated for 72 hrs followed by sub-cultivated for 5 days by serial dilution method; assay type: functional; details: not given; method in brief: as §2

SMILES | MFC
CCNc1nnc(Cc2cc(OC)c(OC)cc2S(=O)(=O)N(C)C)s1 | 260 µM (≈ 100 µg/mL)

test system: Aspergillus niger; assay: Antifungal activity against Aspergillus niger ATCC 6275 after 72 hrs by serial dilution method; assay type: functional; details: ATCC 6275, 72 h; method in brief: as §4

SMILES | MIC
CCNc1nnc(Cc2cc(OC)c(OC)cc2S(=O)(=O)N(C)C)s1 | 130 µM (≈ 50.2 µg/mL)

test system: Enterobacter cloacae; assay: Antibacterial activity against Enterobacter cloacae human isolate after 24 hrs by micro dilution method; assay type: functional; details: not given; method in brief: as §3

SMILES | MIC
CCNc1nnc(Cc2cc(OC)c(OC)cc2S(=O)(=O)N(C)C)s1 | 520 µM (≈ 201 µg/mL)

test system: Staphylococcus aureus; assay: Antibacterial activity against Staphylococcus aureus ATCC 6538 treated for 24 hrs followed by sub-cultivated for 72 hrs by micro dilution method; assay type: functional; details: not given; method in brief: as §1

SMILES | MBC
CCNc1nnc(Cc2cc(OC)c(OC)cc2S(=O)(=O)N(C)C)s1 | 520 µM (≈ 201 µg/mL)

test system: Aspergillus flavus; assay: Antifungal activity against Aspergillus flavus ATCC 9643 treated for 72 hrs followed by sub-cultivated for 5 days by serial dilution method; assay type: functional; details: not given; method in brief: as §2

SMILES | MFC
CCNc1nnc(Cc2cc(OC)c(OC)cc2S(=O)(=O)N(C)C)s1 | 260 µM (≈ 100 µg/mL)

test system: Penicillium ochrochloron; assay: Antifungal activity against Penicillium ochrochloron ATCC 9112 after 72 hrs by serial dilution method; assay type: functional; details: ATCC 9112, 72 h; method in brief: as §4

SMILES | MIC
CCNc1nnc(Cc2cc(OC)c(OC)cc2S(=O)(=O)N(C)C)s1 | 130 µM (≈ 50.2 µg/mL)

test system: Aspergillus fumigatus; assay: Antifungal activity against Aspergillus fumigatus human isolate treated for 72 hrs followed by sub-cultivated for 5 days by serial dilution method; assay type: functional; details: not given; method in brief: as §2

SMILES | MFC
CCNc1nnc(Cc2cc(OC)c(OC)cc2S(=O)(=O)N(C)C)s1 | 260 µM (≈ 100 µg/mL)

test system: Aspergillus versicolor; assay: Antifungal activity against Aspergillus versicolor ATCC 11730 after 72 hrs by serial dilution method; assay type: functional; details: ATCC 11730, 72 h; method in brief: as §4

SMILES | MIC
CCNc1nnc(Cc2cc(OC)c(OC)cc2S(=O)(=O)N(C)C)s1 | 260 µM (≈ 100 µg/mL)

test system: Micrococcus flavus; assay: Antibacterial activity against Micrococcus flavus ATCC 10240 after 24 hrs by micro dilution method; assay type: functional; details: ATCC 10240, 24 h; method in brief: as §3

SMILES | MIC
CCNc1nnc(Cc2cc(OC)c(OC)cc2S(=O)(=O)N(C)C)s1 | 260 µM (≈ 100 µg/mL)

test system: Penicillium ochrochloron; assay: Antifungal activity against Penicillium ochrochloron ATCC 9112 treated for 72 hrs followed by sub-cultivated for 5 days by serial dilution method; assay type: functional; details: not given; method in brief: as §2

SMILES | MFC
CCNc1nnc(Cc2cc(OC)c(OC)cc2S(=O)(=O)N(C)C)s1 | 260 µM (≈ 100 µg/mL)

test system: Escherichia coli; assay: Antibacterial activity against Escherichia coli ATCC 35210 treated for 24 hrs followed by sub-cultivated for 72 hrs by micro dilution method; assay type: functional; details: not given; method in brief: as §1

SMILES | MBC
CCNc1nnc(Cc2cc(OC)c(OC)cc2S(=O)(=O)N(C)C)s1 | 260 µM (≈ 100 µg/mL)

test system: Bacillus cereus; assay: Antibacterial activity against Bacillus cereus clinical isolate after 24 hrs by micro dilution method; assay type: functional; details: not given; method in brief: as §3

SMILES | MIC
CCNc1nnc(Cc2cc(OC)c(OC)cc2S(=O)(=O)N(C)C)s1 | 260 µM (≈ 100 µg/mL)

test system: Talaromyces funiculosus; assay: Antifungal activity against Penicillium funiculosum ATCC 36839 after 72 hrs by serial dilution method; assay type: functional; details: ATCC 36839, 72 h; method in brief: as §4

SMILES | MIC
CCNc1nnc(Cc2cc(OC)c(OC)cc2S(=O)(=O)N(C)C)s1 | 130 µM (≈ 50.2 µg/mL)

test system: Trichoderma viride; assay: Antifungal activity against Trichoderma viride IAM 5061 after 72 hrs by serial dilution method; assay type: functional; details: IAM 5061, 72 h; method in brief: as §4

SMILES | MIC
CCNc1nnc(Cc2cc(OC)c(OC)cc2S(=O)(=O)N(C)C)s1 | 70 µM (≈ 27.1 µg/mL)

test system: Talaromyces funiculosus; assay: Antifungal activity against Penicillium funiculosum ATCC 36839 treated for 72 hrs followed by sub-cultivated for 5 days by serial dilution method; assay type: functional; details: not given; method in brief: as §2

SMILES | MFC
CCNc1nnc(Cc2cc(OC)c(OC)cc2S(=O)(=O)N(C)C)s1 | 260 µM (≈ 100 µg/mL)

test system: Enterobacter cloacae; assay: Antibacterial activity against Enterobacter cloacae human isolate treated for 24 hrs followed by sub-cultivated for 72 hrs by micro dilution method; assay type: functional; details: not given; method in brief: as §1

SMILES | MBC
CCNc1nnc(Cc2cc(OC)c(OC)cc2S(=O)(=O)N(C)C)s1 | 520 µM (≈ 201 µg/mL)

test system: Listeria monocytogenes; assay: Antibacterial activity against Listeria monocytogenes NCTC 7973 after 24 hrs by micro dilution method; assay type: functional; details: NCTC 7973, 24 h; method in brief: as §3

SMILES | MIC
CCNc1nnc(Cc2cc(OC)c(OC)cc2S(=O)(=O)N(C)C)s1 | 520 µM (≈ 201 µg/mL)

test system: Aspergillus fumigatus; assay: Antifungal activity against Aspergillus fumigatus human isolate after 72 hrs by serial dilution method; assay type: functional; details: not given; method in brief: as §4

SMILES | MIC
CCNc1nnc(Cc2cc(OC)c(OC)cc2S(=O)(=O)N(C)C)s1 | 130 µM (≈ 50.2 µg/mL)

test system: Aspergillus flavus; assay: Antifungal activity against Aspergillus flavus ATCC 9643 after 72 hrs by serial dilution method; assay type: functional; details: ATCC 9643, 72 h; method in brief: as §4

SMILES | MIC
CCNc1nnc(Cc2cc(OC)c(OC)cc2S(=O)(=O)N(C)C)s1 | 130 µM (≈ 50.2 µg/mL)

test system: Staphylococcus aureus; assay: Antibacterial activity against Staphylococcus aureus ATCC 6538 after 24 hrs by micro dilution method; assay type: functional; details: ATCC 6538, 24 h; method in brief: as §3

SMILES | MIC
CCNc1nnc(Cc2cc(OC)c(OC)cc2S(=O)(=O)N(C)C)s1 | 520 µM (≈ 201 µg/mL)

From ChEMBL document CHEMBL1944580, “Synthesis of novel sulfonamide-1,2,4-triazoles, 1,3,4-thiadiazoles and 1,3,4-oxadiazoles, as potential antibacterial and antifungal agents. Biological evaluation and conformational analysis studies” (2012)
